# According to ChEMBL document CHEMBL3351992, “Modular assembly of purine-like bisphosphonates as inhibitors of HIV-1 reverse transcriptase” (J Med Chem, 2014):
# Activity calls are given as the source filed them. No cut-off for these calls is given here.
# Tests used:
# [1] = target: Human immunodeficiency virus type 1 reverse transcriptase (Human immunodeficiency virus 1, UniProt Q72547, M184V); assay: Inhibition of wild type HIV1 reverse transcriptase M184V mutant assessed as inhibition of DNA primer extension using [8-3H(N)]-dATP by scintillation proximity assay
# Outline: (§1)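 50 nM biotinylated PPT80 template/PPT primer and inhibitor (10-step 3-fold series, 100 μM–10 nM final, DMSO ≤5%) were preincubated 5 min at 37 °C. Buffer: 50 mM Tris pH 7.8, 50 mM NaCl, 6 mM MgCl2, 4 μM dCTP/dGTP/dTTP, 0.5 μM [3H]dATP. RT started the 5-min reaction, stopped with EDTA/streptavidin SPA beads. Counts were normalized to uninhibited controls; IC50 from variable-slope sigmoid fit.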
# [2] = test system: Human immunodeficiency virus type 1 reverse transcriptase (Human immunodeficiency virus 1), Q72547 [M184V]; assay: Inhibition of wild type HIV1 reverse transcriptase M184V mutant assessed as inhibition of DNA primer extension using [8-3H(N)]-dATP by scintillation proximity assay relative to wild type
# [3] = test system: Human immunodeficiency virus type 1 reverse transcriptase (Human immunodeficiency virus 1), Q72547 [K65R]; assay: Inhibition of wild type HIV1 reverse transcriptase K65R mutant assessed as inhibition of DNA primer extension using [8-3H(N)]-dATP by scintillation proximity assay relative to wild type
# [4] = target: T1, Farnesyl pyrophosphate synthase (Homo sapiens) (UniProt P14324); assay: Inhibition of human FPPS at 50 uM
# T1 sequence (whole entry): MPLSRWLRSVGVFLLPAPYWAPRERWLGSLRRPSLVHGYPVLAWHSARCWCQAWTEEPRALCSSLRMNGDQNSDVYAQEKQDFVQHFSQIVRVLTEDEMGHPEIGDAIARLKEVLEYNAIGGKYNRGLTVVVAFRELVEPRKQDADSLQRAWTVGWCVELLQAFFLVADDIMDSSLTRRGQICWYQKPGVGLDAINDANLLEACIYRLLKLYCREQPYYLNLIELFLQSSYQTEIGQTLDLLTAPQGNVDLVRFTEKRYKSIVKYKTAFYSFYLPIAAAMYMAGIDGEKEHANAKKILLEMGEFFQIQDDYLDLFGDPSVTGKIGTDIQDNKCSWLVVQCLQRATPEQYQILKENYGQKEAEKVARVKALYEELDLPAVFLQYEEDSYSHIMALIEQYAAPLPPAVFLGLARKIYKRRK
# [5] = target: T2, Geranylgeranyl pyrophosphate synthase (Homo sapiens) (UniProt O95749); assay: Inhibition of human GGPPS at 50 uM
# T2 sequence (whole entry): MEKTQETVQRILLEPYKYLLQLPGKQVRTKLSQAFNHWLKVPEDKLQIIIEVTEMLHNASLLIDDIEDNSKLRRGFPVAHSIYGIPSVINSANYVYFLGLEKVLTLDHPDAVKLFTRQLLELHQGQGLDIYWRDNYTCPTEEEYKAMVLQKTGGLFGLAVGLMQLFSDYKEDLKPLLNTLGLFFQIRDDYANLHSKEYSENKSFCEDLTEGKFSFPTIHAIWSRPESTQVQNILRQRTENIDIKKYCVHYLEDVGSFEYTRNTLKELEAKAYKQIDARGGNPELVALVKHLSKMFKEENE
# [6] = target: Human immunodeficiency virus type 1 reverse transcriptase (Human immunodeficiency virus 1, UniProt Q72547); assay: Inhibition of wild type HIV1 reverse transcriptase assessed as inhibition of DNA primer extension using [8-3H(N)]-dATP by scintillation proximity assay
# Outline: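 Biotinylated PPT80 DNA template annealed to DNA PPT primer (50 nM hybrid), preincubated 5 min at 37 °C with inhibitor in 50 mM Tris pH 7.8, 50 mM NaCl, 6 mM MgCl2, 4 μM dCTP/dGTP/dTTP, 0.5 μM [8-3H]-dATP. Purified RT added and reaction run 5 min. Quenched with EDTA plus streptavidin SPA beads. Beads counted after ~8 h settling. Ten-point 3-fold dilutions from 100 μM to 10 nM, DMSO ≤5%. Activity taken relative to uninhibited controls. IC50 from variable-slope sigmoidal fit; triplicate determinations.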
# [7] = target: Human immunodeficiency virus type 1 reverse transcriptase (Human immunodeficiency virus 1, UniProt Q72547, K65R); assay: Inhibition of wild type HIV1 reverse transcriptase K65R mutant assessed as inhibition of DNA primer extension using [8-3H(N)]-dATP by scintillation proximity assay; outline: as §1
# [8] = target: T1, Farnesyl pyrophosphate synthase (Homo sapiens); assay: Inhibition of human FPPS at 10 uM
# [9] = target: T2, Geranylgeranyl pyrophosphate synthase (Homo sapiens); assay: Inhibition of human GGPPS at 10 uM
structure (smiles),measurement,setting,value
CSc1nc2ncnc(NC(P(=O)(O)O)P(=O)(O)O)c2cc1-c1ccc(OC(C)C)cc1,IC50,[1],1400 nM
same,Ratio IC50,[2],1.6
same,Ratio IC50,[3],2.1
same,inhibition,[4],< 10%
same,inhibition,[5],< 10%
same,IC50,[6],1.8 µM
same,IC50,[7],1.8 µM
CSc1nc2ncnc(NCC(P(=O)(O)O)P(=O)(O)O)c2cc1-c1ccc(OC(C)C)cc1,IC50,[6],7.1 µM
O=P(O)(O)C(CNc1ncnc2ncc(-c3ccsc3)cc12)P(=O)(O)O,IC50,[6],9 µM
CC(C)Oc1ccc(-c2cnc3ncnc(NC(P(=O)(O)O)P(=O)(O)O)c3c2)cc1,IC50,[6],10 µM
COc1cccc(-c2cc3c(NCC(P(=O)(O)O)P(=O)(O)O)ncnc3nc2SC)c1,IC50,[1],4200 nM
same,Ratio IC50,[2],2.7
same,inhibition,[8],75%
same,Ratio IC50,[3],2.1
same,inhibition,[9],inactive
same,IC50,[6],2.4 µM
same,IC50,[7],3.3 µM
CSc1nc2ncnc(NCC(P(=O)(O)O)P(=O)(O)O)c2cc1-c1ccccc1,IC50,[1],600 nM
same,Ratio IC50,[2],0.4
same,inhibition,[8],75%
same,Ratio IC50,[3],3.4
same,inhibition,[9],inactive
same,IC50,[6],1.1 µM
same,IC50,[7],5.2 µM
CSc1ccc2c(NC(P(=O)(O)O)P(=O)(O)O)ncnc2n1,IC50,[6],> 50 µM
O=P(O)(O)C(Nc1ncnc2ncccc12)P(=O)(O)O,IC50,[6],> 50 µM
O=P(O)(O)C(CNc1ncnc2ncccc12)P(=O)(O)O,IC50,[6],> 50 µM
O=C(O)C(=NNc1ccc(Cl)cc1)C(=O)O,IC50,[6],1.5 µM
COc1cccc(-c2cnc3ncnc(NCC(P(=O)(O)O)P(=O)(O)O)c3c2)c1,IC50,[6],20 µM
CSc1nc2ncnc(NCC(P(=O)(O)O)P(=O)(O)O)c2cc1-c1ccsc1,IC50,[6],8.3 µM
O=P(O)(O)C(Nc1ncnc2nc(-c3cccs3)ccc12)P(=O)(O)O,IC50,[6],10.4 µM
